Measured values from article PMC10835759 (RSC Advances, 2024).
pIC50, pKi: −log10 of the molar value.

What was measured:
[1] = tested on: rat α-glucosidase; experiment: Glycosidase inhibitory activity, enzymes from rat small intestines; format: biochemical; conditions: rat small intestinal enzymes, at 100 μg mL^−1
Procedure, shortened: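 Enzyme source: brush border membrane vesicles prepared from rat small intestine and suspended in 0.1 M maleate buffer, pH 6.0. Test compound in DMSO, diluted in maleate buffer to 10% DMSO (2.5% final). Substrate solutions in maleate buffer: maltose 74 mM, sucrose 74 mM, 7.4 mM for isomaltase. Mixture incubated at 37 °C for 30 min and stopped by boiling for 2 min. Glucose measured by the glucose-oxidase method.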

[2] = biological target: rat intestinal sucrase (Rattus norvegicus, UniProt P23739); experiment: Inhibitory effects on rat intestinal α-glucosidases: sucrase; format: biochemical; conditions: for pIC50: IC50 Sucrase, rat small intestinal brush border membrane vesicles, sucrose 74 mM, pH 6.0, 37 °C, 30 min; for inhibition (%) Sucrase: at 100 μg mL^−1 (26a: 297 μM, 26b: 271 μM, 26c and 27c: 341 μM, 28a: 326 μM, 28b: 296 μM, 28c: 380 μM)
[3] = biological target: rat intestinal isomaltase (Rattus norvegicus, UniProt P23739); experiment: Inhibitory effects on rat intestinal α-glucosidases: isomaltase; format: biochemical; conditions: at 100 μg mL^−1 (26a: 297 μM, 26b: 271 μM, 26c and 27c: 341 μM, 28a: 326 μM, 28b: 296 μM, 28c: 380 μM)
[4] = biological target: yeast glucosidase; conditions: read-out: Ki, inhibitory activity against yeast glucosidase; cited from earlier work

Sequence of rat intestinal sucrase (P23739 whole entry): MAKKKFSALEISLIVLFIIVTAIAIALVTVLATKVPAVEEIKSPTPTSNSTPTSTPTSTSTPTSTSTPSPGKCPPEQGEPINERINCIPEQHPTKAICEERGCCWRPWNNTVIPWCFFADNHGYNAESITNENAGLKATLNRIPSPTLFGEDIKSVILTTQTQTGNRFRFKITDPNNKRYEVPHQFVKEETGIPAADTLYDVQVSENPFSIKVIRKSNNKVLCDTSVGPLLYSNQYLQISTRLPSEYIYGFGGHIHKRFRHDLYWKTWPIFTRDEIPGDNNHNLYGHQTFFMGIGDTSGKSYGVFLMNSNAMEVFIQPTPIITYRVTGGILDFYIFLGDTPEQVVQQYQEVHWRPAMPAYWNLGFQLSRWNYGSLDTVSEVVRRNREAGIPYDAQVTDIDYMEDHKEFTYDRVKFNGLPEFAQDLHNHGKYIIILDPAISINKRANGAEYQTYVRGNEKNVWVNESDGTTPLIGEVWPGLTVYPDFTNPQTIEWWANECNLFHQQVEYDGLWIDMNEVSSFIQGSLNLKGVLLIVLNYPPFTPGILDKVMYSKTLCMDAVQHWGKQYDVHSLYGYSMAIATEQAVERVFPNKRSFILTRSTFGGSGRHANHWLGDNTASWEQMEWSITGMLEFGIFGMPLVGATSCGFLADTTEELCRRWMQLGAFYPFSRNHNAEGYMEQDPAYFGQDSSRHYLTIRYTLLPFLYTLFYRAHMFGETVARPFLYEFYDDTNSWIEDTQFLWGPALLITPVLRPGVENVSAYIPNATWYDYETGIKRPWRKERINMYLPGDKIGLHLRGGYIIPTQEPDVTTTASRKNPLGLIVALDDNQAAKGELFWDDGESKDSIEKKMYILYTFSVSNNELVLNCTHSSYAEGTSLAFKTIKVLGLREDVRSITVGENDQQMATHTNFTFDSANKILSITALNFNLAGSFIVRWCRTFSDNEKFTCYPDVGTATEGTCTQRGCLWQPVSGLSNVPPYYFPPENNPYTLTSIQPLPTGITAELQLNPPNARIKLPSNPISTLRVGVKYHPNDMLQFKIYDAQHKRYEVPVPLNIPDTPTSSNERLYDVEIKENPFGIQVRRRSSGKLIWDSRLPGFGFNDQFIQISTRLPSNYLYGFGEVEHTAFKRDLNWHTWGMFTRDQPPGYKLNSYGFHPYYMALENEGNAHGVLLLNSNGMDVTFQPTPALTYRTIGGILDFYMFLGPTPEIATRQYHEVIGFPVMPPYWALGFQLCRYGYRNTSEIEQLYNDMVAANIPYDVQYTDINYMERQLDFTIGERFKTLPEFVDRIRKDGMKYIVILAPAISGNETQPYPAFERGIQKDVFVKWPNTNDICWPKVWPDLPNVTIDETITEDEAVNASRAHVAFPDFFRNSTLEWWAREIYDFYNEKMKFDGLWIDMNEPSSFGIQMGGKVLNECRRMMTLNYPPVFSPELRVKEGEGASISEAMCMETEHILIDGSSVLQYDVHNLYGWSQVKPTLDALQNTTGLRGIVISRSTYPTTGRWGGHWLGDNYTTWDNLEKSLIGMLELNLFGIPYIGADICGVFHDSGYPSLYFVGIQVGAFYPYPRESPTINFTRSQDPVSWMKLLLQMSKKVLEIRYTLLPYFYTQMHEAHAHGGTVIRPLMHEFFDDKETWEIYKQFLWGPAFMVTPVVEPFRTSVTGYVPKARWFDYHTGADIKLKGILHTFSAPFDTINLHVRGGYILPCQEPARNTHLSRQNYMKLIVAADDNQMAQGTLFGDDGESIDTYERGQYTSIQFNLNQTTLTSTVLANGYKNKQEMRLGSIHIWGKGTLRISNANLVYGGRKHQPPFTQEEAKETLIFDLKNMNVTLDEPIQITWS
Sequence of rat intestinal isomaltase (P23739 whole entry): as above

SMILES	inhibitory activity against maltase, sucrase and isomaltase (in words) [1]	pIC50 [2]	inhibition (%) Sucrase [2]	inhibition (%) Isomaltase [3]	pKi [4]
OCC[S+](CCO)C[C@@H](O)[C@@H](O)CO.[Cl-] [Compound 28c, Di(2-hydroxyethyl) [(2S,3S)-2,3,4-trihydroxybutyl] sulfonium chloride]	lost considerable activity	< 3.42	2.6%	−0.9%	–
O=S(=O)([O-])O[C@@H](CO)[C@H](O)C[S@+]1C[C@@H](O)[C@H](O)[C@H]1CO [Salacinol (1), salacinol, reference compound]	effectively inhibited	–	–	–	4.85
[O-][C@@H](CO)[C@H](O)C[S@+]1C[C@@H](O)[C@H](O)[C@H]1CO [Neosalacinol (4), neosalacinol, reference compound]	effectively inhibited	5.85	–	–	–
OCC[S+](C[C@@H](O)CO)C[C@@H](O)[C@@H](O)CO.[Cl-] (stereo partly drawn) [Compound 27c, [(S)-2,3-Dihydroxypropyl] (2-hydroxyethyl) ((2S,3S)-2,3,4-trihydroxybutyl) sulfonium chloride]	negligible	< 3.47	4.4%	−2.3%	–
OCC[S+](C[C@@H](O)[C@@H](O)CO)C(CO)CO.[Cl-] (single isomer, unassigned) [Compound 26c]	hardly inhibited	< 3.47	3.2%	5.9%	–
